For data set [1], the system named is HT-29. The data set can be described thus: Cytotoxicity against human HT-29 cells after 72 hrs by MTT assay. The data set is classed as functional, cell-based. Particulars: HT-29, 72 h. In outline:
(§1)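 Cells were attached overnight, then continuously exposed to drug for 72 h. MTT (0.5 mg/mL final) was added for 4 h at 37 °C, formazan dissolved in DMSO, and A570 read; all in triplicate. IC50 came from log(concentration) vs % cells killed. Media: RPMI-1640 for HT29, HCT116 p53+/+ and p53−/−, and HEY; DMEM for MDA-MB-435 and UMUC3; all with 10% FBS, 37 °C, 5% CO₂.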

Data set [2] concerns NCI/ADR-RES. The data set can be described thus: Cytotoxicity against human NCI/ADR-RES cells after 72 hrs by MTT assay. The data set is classed as functional, cell-based.
Data set [3] deals with HEY. The data set can be described thus: Cytotoxicity against human HEY cells after 72 hrs by MTT assay. The data set is classed as functional, cell-based. In outline: as §1
In general terms: Tetrazolium dyes change colour on reduction, which living cells bring about.

For data set [4], the system named is UMUC3. The data set can be described thus: Cytotoxicity against human UM-UC-3 cells after 72 hrs by MTT assay. The data set is classed as functional, cell-based. Particulars: UMUC3, 72 h. In outline:
as §1

Data set [5] relates to 5637. The data set can be described thus: Cytotoxicity against human 5637 cells after 72 hrs by MTT assay. Format: functional, cell-based. To be noted: Homo sapiens, 5637, 72 h.
Data set [6] deals with HCT-116. The data set can be described thus: Cytotoxicity against p53 deficient human HCT116 cells […] after 72 hrs by MTT assay. Particulars: HCT-116, 72 h. Format: functional, cell-based. In a few lines: as §1
Data set [7] has as its system HCT-116. The data set can be described thus: Cytotoxicity against human HCT116 cells […] after 72 hrs by MTT assay. To be noted: HCT-116, 72 h. Format: functional, cell-based. In outline: as §1
Data set [8] can be described thus: Octanol-water distribution coefficient, log P of the compound. The data set is classed as physicochemical.
Data set [9] deals with MDA-MB-435. The data set can be described thus: Cytotoxicity against human MDA-MB-435 cells at 1 uM after 24 hrs using crystal violet staining by colony formation assay. Format: functional, cell-based. In outline:
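Cells were plated at 1000 per well, attached overnight, and exposed to 1 μM for 24 h. They were then washed and grown in fresh medium for 8–10 days until colonies formed, fixed in 1% glutaraldehyde for 30 min, and stained with 2% crystal violet for 30 min. Vehicle was DMSO.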

The subject of data set [10] is MDA-MB-435. The data set can be described thus: Cytotoxicity against human MDA-MB-435 cells after 72 hrs by MTT assay. To be noted: MDA-MB-435, 72 h. Format: functional, cell-based. In a few lines:
as §1

Calls of active or inactive are those of the source. The calls are words filed in the database; no cut-off is given here.

A word on the IC50: it is the concentration that gives 50% inhibition. By logP is commonly meant a log measure of how a compound divides between an organic and an aqueous phase. Consider `C#CC(=O)N(c1ccc(OC)cc1OC)C(C(=O)NC1CCCC1)c1cccs1` (stereo not drawn), for which the IC50 in data set [1] was 2.3 µM; in data set [2], 0.4 µM; in data set [3], 4.1 µM; in data set [4] it was over 20 µM; in [5], 1.7 µM; in data set [6] it was 7 µM. Also, the concentration for half-maximal inhibition (IC50) in [7] was found to be 6.9 µM; in [10], 1.7 µM. The logP in [8] amounted to 2.26. Besides, the outcome in data set [9] was Active.
Turning to `C#CC(=O)N(c1ccc(OC)c(OC)c1)C(C(=O)NC1CCCC1)c1cccs1` (stereo not drawn), the IC50 in data set [1] was 5.5 µM; in [2], 0.9 µM; in data set [3], 3.4 µM; in data set [4], over 20 µM; in data set [5] it was 2 µM; in [6], 9.6 µM. Further, the IC50 in data set [7] was 7.7 µM; in [10], 2 µM. Besides, the logP in data set [8] was 2.26. Further, the result in data set [9] was Active.
With `C#CC(=O)N(c1cccc(C(F)(F)F)c1)C(C(=O)NC1CCCCC1)c1cccs1` (stereo not drawn), the concentration for half-maximal inhibition (IC50) in [1] was 6 µM; in [2] it was 0.4 µM; in data set [3], 5.2 µM; in data set [4] it was over 20 µM; in data set [5], 1.6 µM; in data set [6], 10.4 µM. The IC50 stood at 8.3 µM in [7] and 6.9 µM in data set [10]. Further, the logP in [8] turned out to be 3.88. Also, in [9], the result was Active.
With `C#CC(=O)N(c1cccc(OC)c1)C(C(=O)NC1CCCC1)c1cccs1` (stereo not drawn), the 50% inhibitory concentration (IC50) in data set [1] was 2.3 µM; in [2] it was 0.3 µM; in data set [3] it was 1.9 µM; in data set [4], 6.9 µM; in data set [5], 0.3 µM; in data set [6], 5.6 µM. Besides, the 50% inhibitory concentration (IC50) was determined as 7.2 µM in data set [7] and 1.7 µM in data set [10]. Also, the logP in [8] turned out to be 2.55. In addition, the result in data set [9] was Active.
`C#CC(=O)N(c1ccc2ccccc2c1)C(C(=O)NC1CCCC1)c1ccccc1` (stereo not drawn): the half-inhibitory concentration (IC50) is 4.9 µM in data set [1]; 0.3 µM in data set [2]; 1.7 µM in data set [3]; over 20 µM in data set [4]; 0.5 µM in data set [5]; 7.4 µM in [6]. The IC50 in data set [7] is 6.8 µM; in data set [10], 7.3 µM. In [8], the lipophilicity (logP) came to 4.11. Moreover, in [9], the outcome was Active.
Take `C#CC(=O)N(c1ccccc1F)C(C(=O)NC1CCCCC1)c1ccccc1F` (stereo not drawn): the 50% inhibitory concentration (IC50) was 7.7 µM in data set [1]; 0.4 µM in data set [2]; 5.6 µM in data set [3]; over 20 µM in data set [4]; 2.1 µM in data set [5]; 10.1 µM in data set [6]. In addition, the 50% inhibitory concentration (IC50) in data set [7] was 11.9 µM; in data set [10] it was 6.5 µM. This compound also showed a logP in data set [8] of 4.17. Also, the outcome in data set [9] was Active.
For the compound `C#CC(=O)N(c1cccc(C(F)(F)F)c1)C(C(=O)NC1CCCC1)c1ccc(F)cc1` (stereo not drawn), the IC50 in [1] is 4.8 µM; in data set [2] it was 0.4 µM; in data set [3] it was 2.4 µM; in [4], 8 µM; in [5] it was 0.5 µM; in data set [6] it was 6.9 µM. Further, the 50% inhibitory concentration (IC50) turned out to be 7.5 µM in [7] and 5.2 µM in data set [10]. In addition, the lipophilicity (logP) in data set [8] was determined as 4.38. In addition, the outcome in data set [9] was Active.
For `C#CC(=O)N(Cc1ccco1)C(C(=O)NC1CCCC1)c1ccccc1F` (stereo not drawn), the IC50 in [1] was over 10 µM; in data set [2], 1.2 µM; in [3], 4.3 µM; in data set [4] it was over 20 µM; in [5], 2.9 µM; in [6], 13 µM. Besides, the values for the concentration for half-maximal inhibition (IC50) in [7] and in data set [10] were 10.5 µM and 1.7 µM, respectively. In data set [8], this compound yielded a logP of 2.39. The outcome in [9] was Active.
Regarding `CC[C@@]1(O)C(=O)OCc2c1cc1n(c2=O)Cc2cc3ccccc3nc2-1` [CAMPTOTHECIN], the logP in data set [8] came to 1.67.
Turning to `COc1cccc2c1C(=O)c1c(O)c3c(c(O)c1C2=O)C[C@@](O)(C(=O)CO)C[C@@H]3O[C@H]1C[C@H](N)[C@H](O)[C@H](C)O1` [DOXORUBICIN], in [8], the logP is -0.82. Also, the outcome in data set [9] was Active.
